The test system of assay [1] is Rattus norvegicus. Kind of assay: Effect on lower lip retraction in Wistar rat at 10 mg/kg. It counts as functional. A digest of the protocol:
(§1)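 Male Wistar rats (290–310 g) dosed ip in 1% Tween 80 (2 ml/kg), caged singly; lower lip retraction scored 15, 30 and 45 min after dosing as 0 (incisors not visible), 0.5 (partly) or 1 (completely visible), totals up to 3 per rat. n = 6 per group; one-way ANOVA followed by Dunnett's test.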

In assay [2] the test system is Rattus norvegicus. Kind of assay: Effect on lower lip retraction in Wistar rat at 20 mg/kg. In kind it is functional. In a few lines: as §1
Assay [3] deals with Rattus norvegicus. Kind of assay: Effect on 8-OH-DPAT-induced lower lip retraction in Wistar rat at 10 mg/kg. In kind it is functional.
The subject of assay [4] is Rattus norvegicus. The assay can be described thus: Effect on 8-OH-DPAT-induced lower lip retraction in Wistar rat at 20 mg/kg. In kind it is functional.
The target of assay [5] is T1, 5-hydroxytryptamine receptor 1A (Rattus norvegicus, UniProt P19327).
T1 sequence (P19327 whole entry): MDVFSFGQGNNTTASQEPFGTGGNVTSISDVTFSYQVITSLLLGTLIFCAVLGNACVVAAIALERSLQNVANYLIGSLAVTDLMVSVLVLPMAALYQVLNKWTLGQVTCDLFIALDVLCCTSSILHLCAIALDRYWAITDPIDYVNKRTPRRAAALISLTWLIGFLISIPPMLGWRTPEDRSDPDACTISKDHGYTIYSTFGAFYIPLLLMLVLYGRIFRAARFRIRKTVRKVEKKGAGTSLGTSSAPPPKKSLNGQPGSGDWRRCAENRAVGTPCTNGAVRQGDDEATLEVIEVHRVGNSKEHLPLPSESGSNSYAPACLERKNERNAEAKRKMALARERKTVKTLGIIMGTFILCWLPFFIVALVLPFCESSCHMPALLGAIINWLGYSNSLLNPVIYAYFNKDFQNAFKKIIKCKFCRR
Kind of assay: Displacement of [3H]8-OH-DPAT from 5HT1A in rat hippocampal membranes. In kind it is cell membranes, Hippocampus, Membrane. A digest of the protocol:
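Rat hippocampal membranes, [3H]-8-OH-DPAT as radioligand, 5-HT defining nonspecific binding. 7–9 drug concentrations run in triplicate, at least three separate experiments. Filtration through GF/B filters with three ice-cold buffer washes, scintillation counting. Ki from non-linear regression of binding isotherms via Cheng-Prusoff equation.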
A general note: Loss of bound radioactivity is the signal in a displacement assay; it reports binding, not function.

Another assay addresses D(2) dopamine receptor (Rattus norvegicus, UniProt P61169). The assay can be described thus: Displacement of [3H]spiperone from dopamine D2 receptor in rat striatal membranes. It counts as cell membranes, Membrane. In a few lines: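 Competition binding on rat striatal membranes using [3H]-spiperone, butaclamol for nonspecific binding; filtration through GF/B filters and scintillation counting. Run at two compound concentrations, each in triplicate, and affinity expressed as estimated Ki.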

The nature of assay [6]: Displacement of [3H]prazosin from adrenergic alpha1 receptor in rat cortical membranes. It counts as cell membranes, Membrane. In a few lines: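 Rat cortical membranes with [3H]-prazosin; phentolamine defines nonspecific binding. 7–9 drug concentrations in triplicate, at least three separate experiments; stopped by GF/B filtration with three ice-cold buffer washes, bound radioactivity by liquid scintillation counting; Ki from non-linear regression and Cheng-Prusoff equation.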

Assay [7] has as its target 5-hydroxytryptamine receptor 7 (Homo sapiens, UniProt P34969). The assay can be described thus: Displacement of [3H]5-CT from human 5HT7 expressed in HEK293 cells. It counts as cell-based. A digest of the protocol: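 HEK293 cells stably transfected with human 5-HT7(b) cDNA; membranes (10 µg protein) incubated 1 h at 37 °C in 50 mM Tris-HCl pH 7.4 with 4 mM MgCl2, 0.1 mM pargyline, 0.1% ascorbic acid, 0.5 nM [3H]-5-CT and 7–9 test concentrations in triplicate; 10 µM 5-HT defines nonspecific binding. GF/B filtration, scintillation counting; Ki via Cheng-Prusoff from ≥3 experiments.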

Assay [8] is filed under the species Mus musculus. The conditions noted are these: Swiss Albino, 5 mg/kg.
Assay [9] is filed under the species Mus musculus. The conditions noted are these: Swiss Albino, 10 mg/kg.
The species entered for assay [10] is Mus musculus. The note with it: Swiss Albino, 5 mg/kg. The source holds these as a separate data set.
For assay [11], the species on record is Mus musculus. The conditions noted are these: Swiss Albino, 10 mg/kg. This is another data set of the same source.
The species named for assay [12] is Mus musculus. The note with it: Swiss Albino, 5 mg/kg. This is another data set of the same source.
The species named for assay [13] is Mus musculus. The conditions noted are these: Swiss Albino, 10 mg/kg. The source holds these as a separate data set.
Assay [14] is filed under the species Mus musculus. The conditions noted are these: Swiss Albino, 5 mg/kg. The source holds these as a separate data set.
For assay [15], the species on record is Mus musculus. The conditions noted are these: Swiss Albino, 10 mg/kg. This is another data set of the same source.
The subject of assay [16] is Mus musculus. The assay can be described thus: Anxiolytic activity in Swiss Albino mouse assessed as number of punished crossings for 60 secs at 2.5 mg/kg administered 30 mins before the test by four-plate test. In kind it is functional. In a few lines: (§2)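 Male Albino Swiss mice (24–28 g), compound suspended in 1% aqueous Tween 80, given ip (10 ml/kg). Mouse placed in box with four metal floor plates, 15 s exploration, then floor electrified (120 V, 0.5 s) at each plate-to-plate crossing, no new shock for 3 s. Punished crossings counted over 60 s. n = 9-10/group; one-way ANOVA then Dunnett's test.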

Assay [17] has as its system Mus musculus. Kind of assay: Anxiolytic activity in Swiss Albino mouse assessed as number of punished crossings for 60 secs at 5 mg/kg administered 30 mins before the test by four-plate test. In kind it is functional. A digest of the protocol: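 Male Albino Swiss mice dosed ip (1% aqueous Tween 80, 10 ml/kg) 30 min beforehand. Opaque box floored with four metal plates; 15 s free exploration, then each plate-to-plate crossing triggers a 0.5 s, 120 V floor shock, with no new shock for 3 s if running continues. Punished crossings counted over 60 s; n = 9-10, ANOVA plus Dunnett's test.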

Assay [18] relates to Mus musculus. Kind of assay: Anxiolytic activity in Swiss Albino mouse assessed as number of punished crossings for 60 secs at 10 mg/kg administered 30 mins before the test by four-plate test. It counts as functional. In a few lines:
as §2

Assay [19] deals with Mus musculus. The assay can be described thus: Antidepressant activity in Swiss Albino mouse assessed as immobility time during final 4 mins of 6 mins session at 5 mg/kg administered 30 mins before the test by forced-swimming test. In kind it is functional. In a few lines:
(§3)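 Male Albino Swiss mice (24–28 g), compound given ip in 1% aqueous Tween 80 (10 ml/kg), 30 min before test. Mouse placed singly in glass cylinder (25 cm high, 10 cm diameter) holding 6 cm water at 23–25 °C for 6 min; immobility (floating, only small head-keeping movements) timed over last 4 min. n = 9-10 per group; one-way ANOVA then Dunnett's test.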

For assay [20], the system named is Mus musculus. Kind of assay: Antidepressant activity in Swiss Albino mouse assessed as immobility time during final 4 mins of 6 mins session at 10 mg/kg administered 30 mins before the test by forced-swimming test. It counts as functional. In a few lines: as §3
The test system of assay [21] is Mus musculus. Kind of assay: Effect on locomotor activity in Swiss Albino mouse assessed as number of crossings in 6 mins at 5 mg/kg administered 30 mins before the test. In kind it is functional. In a few lines:
(§4)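 Male Albino Swiss mice (24–28 g) given compound ip (suspension in 1% aqueous Tween 80, 10 ml/kg). Animals housed singly in plastic cages in a multichannel photobeam activity monitor. Ambulation crossings counted over first 6 min and over 30-min session. n = 9-10/group; one-way ANOVA then Dunnett's test.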

For assay [22], the system named is Mus musculus. The assay can be described thus: Effect on locomotor activity in Swiss Albino mouse assessed as number of crossings in 30 mins at 5 mg/kg administered 30 mins before the test. In kind it is functional. A digest of the protocol:
(§5)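 Male Albino Swiss mice given compound ip (1% Tween 80, 10 ml/kg) 30 min before placement singly in plastic cages in a multichannel photobeam activity monitor; ambulation crossings counted over the first 6 min and over a 30 min session. n = 9-10 per group; ANOVA then Dunnett's test.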

For assay [23], the system named is Mus musculus. Kind of assay: Effect on locomotor activity in Swiss Albino mouse assessed as number of crossings in 6 mins at 10 mg/kg administered 30 mins before the test. It counts as functional. In a few lines: as §4
Assay [24] has as its system Mus musculus. The assay can be described thus: Effect on locomotor activity in Swiss Albino mouse assessed as number of crossings in 30 mins at 10 mg/kg administered 30 mins before the test. In kind it is functional. In a few lines:
as §5

In assay [25] the test system is Rattus norvegicus. The assay can be described thus: Effect on lower lip retraction in Wistar rat at 0.1 mg/kg. In kind it is functional. In a few lines:
as §1

Assay [26] concerns Rattus norvegicus. The assay can be described thus: Effect on 8-OH-DPAT-induced lower lip retraction in Wistar rat at 0.1 mg/kg. In kind it is functional.
Assay [27] deals with Rattus norvegicus. The assay can be described thus: Effect on lower lip retraction in Wistar rat at 2.5 mg/kg. It counts as functional. In a few lines:
as §1

Assay [28] concerns Rattus norvegicus. The assay can be described thus: Effect on lower lip retraction in Wistar rat at 5 mg/kg. In kind it is functional. A digest of the protocol:
as §1

Assay [29] has as its system Rattus norvegicus. The assay can be described thus: Effect on 8-OH-DPAT-induced lower lip retraction in Wistar rat at 2.5 mg/kg. In kind it is functional.
In assay [30] the test system is Rattus norvegicus. The assay can be described thus: Effect on 8-OH-DPAT-induced lower lip retraction in Wistar rat at 5 mg/kg. It counts as functional.
Assay [31] is filed under the species Mus musculus. The note with it: Swiss Albino, 20 mg/kg.
The species entered for assay [32] is Mus musculus. The note with it: Swiss Albino, 20 mg/kg. The source holds these as a separate data set.
The species entered for assay [33] is Mus musculus. The note with it: Swiss Albino, 20 mg/kg. The source holds these as a separate data set.
For assay [34], the species on record is Mus musculus. The note with it: Swiss Albino, 10 mg/kg. The source holds these as a separate data set.
The species named for assay [35] is Mus musculus. The conditions noted are these: Swiss Albino, 20 mg/kg. This is another data set of the same source.
Assay [36] is filed under the species Mus musculus. The note with it: Swiss Albino, 20 mg/kg. This is another data set of the same source.

Sequence of 5-hydroxytryptamine receptor 7 (P34969 whole entry): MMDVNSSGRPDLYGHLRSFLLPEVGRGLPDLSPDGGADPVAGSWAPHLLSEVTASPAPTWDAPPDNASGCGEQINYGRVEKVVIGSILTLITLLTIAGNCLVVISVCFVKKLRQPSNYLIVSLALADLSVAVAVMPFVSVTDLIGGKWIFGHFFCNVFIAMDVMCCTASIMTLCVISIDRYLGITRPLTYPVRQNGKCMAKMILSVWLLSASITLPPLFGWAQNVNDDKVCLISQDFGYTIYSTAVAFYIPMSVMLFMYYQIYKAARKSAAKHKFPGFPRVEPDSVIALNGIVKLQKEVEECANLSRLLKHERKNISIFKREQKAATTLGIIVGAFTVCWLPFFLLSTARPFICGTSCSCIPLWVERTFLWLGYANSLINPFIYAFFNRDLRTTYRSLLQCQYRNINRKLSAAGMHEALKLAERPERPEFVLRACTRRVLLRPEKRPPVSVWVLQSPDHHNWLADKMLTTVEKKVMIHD
Sequence of D(2) dopamine receptor (P61169 whole entry): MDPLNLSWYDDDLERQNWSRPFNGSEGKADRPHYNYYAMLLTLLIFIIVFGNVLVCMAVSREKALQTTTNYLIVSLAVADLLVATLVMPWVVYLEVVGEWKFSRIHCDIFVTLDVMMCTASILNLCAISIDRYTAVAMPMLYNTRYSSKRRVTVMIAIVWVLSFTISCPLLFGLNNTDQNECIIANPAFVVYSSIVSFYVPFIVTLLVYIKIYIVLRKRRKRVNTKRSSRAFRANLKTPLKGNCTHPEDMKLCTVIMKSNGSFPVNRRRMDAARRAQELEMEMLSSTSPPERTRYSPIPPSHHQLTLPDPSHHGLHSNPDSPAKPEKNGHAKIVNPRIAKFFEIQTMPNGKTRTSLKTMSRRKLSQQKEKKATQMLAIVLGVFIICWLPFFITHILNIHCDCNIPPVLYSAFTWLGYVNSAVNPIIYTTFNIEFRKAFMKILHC

What is called Ki is a dissociation constant, usually derived from enzyme kinetics or from competition with a known ligand. A high value points to a looser hold on the target. For the compound `CC1C(=O)N(CCCCN2CCN(c3cccc(C(F)(F)F)c3)CC2)C(=O)C1C` (centres undefined), the Activity amounted to 1.3 with Rattus norvegicus [1], 1.3 with Rattus norvegicus [2], 1.4 in the assay with Rattus norvegicus [3] and 0.2 with Rattus norvegicus [4]. The inhibitory constant (Ki) worked out at 2.2 nM in [5], 4370 nM at D(2) dopamine receptor, 48 nM in [6] and 107 nM in [7]. Besides, the deltaT in the assay filed under Mus musculus [8] is -0.2 °C; in the assay filed under Mus musculus [9], -0.4 °C; in the assay filed under Mus musculus [10] it was 0 °C; in the assay filed under Mus musculus [11], -0.2 °C; in the assay filed under Mus musculus [12] it was -0.6 °C; in the assay filed under Mus musculus [13] it was -0.1 °C. Also, the figures for the deltaT in the assay listed under Mus musculus [14] and in the assay filed under Mus musculus [15] were -0.4 °C and -0.2 °C, respectively.

`CC1(C)CC(=O)N(CCCCN2CCN(c3cccc(C(F)(F)F)c3)CC2)C(=O)C1`: the Activity in the assay on Mus musculus [16] was 5.3; in the assay on Mus musculus [17] it was 6.9; with Mus musculus [18] it was 7.6; in the assay with Mus musculus [19] it was 157.7 s; with Mus musculus [20], 112.1 s; with Mus musculus [21], 121.7. In addition, the Activity in the assay on Mus musculus [22] is reported as 730.8; in the assay on Mus musculus [23], 23; in the assay with Mus musculus [24] it was 265.1. Besides, the Ki is 127 nM in [6] and 46 nM in [7].

On to `COc1ccccc1N1CCN(CCN(C(=O)C2CCCCC2)c2ccccn2)CC1` [WAY-100,635], for which the Activity in the assay with Rattus norvegicus [25] came out at 0; in the assay on Rattus norvegicus [26] it was 0.2.

For `O=C1C2=C(CCCC2)C(=O)N1CCCCN1CCN(c2cccc(C(F)(F)F)c2)CC1`, the Activity came out at 1.9 in the assay on Rattus norvegicus [27]; 2.2 with Rattus norvegicus [28]; 2.2 in the assay with Rattus norvegicus [1]; 2.3 with Rattus norvegicus [29]; 1.5 in the assay on Rattus norvegicus [30]; 1.1 in the assay on Rattus norvegicus [3]. Further, the Ki in assay [5] is 5.9 nM; at D(2) dopamine receptor, above 5000 nM; in [6], 30 nM; in assay [7], 134 nM. The deltaT in the assay filed under Mus musculus [9] was 0 °C; in the assay filed under Mus musculus [31], -1.3 °C; in the assay listed under Mus musculus [11], 0 °C; in the assay filed under Mus musculus [32] it was -1.1 °C; in the assay filed under Mus musculus [33], -0.6 °C; in the assay listed under Mus musculus [34], -0.2 °C. Moreover, the deltaT in the assay listed under Mus musculus [13] was 0.2 °C; in the assay listed under Mus musculus [35], -1.8 °C; in the assay listed under Mus musculus [15], 0 °C; in the assay filed under Mus musculus [36], -1.3 °C.

Source of the values: ChEMBL document CHEMBL1139831, “The influence of modifications in imide fragment structure on 5-HT(1A) and 5-HT(7) receptor affinity and in vivo pharmacological properties of some new 1-(m-trifluoromethylphenyl)piperazines” (Bioorg Med Chem, 2007).
